# Reference: ChEMBL document CHEMBL1799977, “Discovery of MK-0952, a selective PDE4 inhibitor for the treatment of long-term memory loss and mild cognitive impairment” (Bioorg Med Chem Lett, 2010)
# Experiments:
# [1] = target: 3',5'-cyclic-AMP phosphodiesterase 4A (Homo sapiens, UniProt P27815); test: Inhibition of PDE4A; conditions: pooled result: one value given for 3 cell lines, strains, targets or settings
# Outline: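 Catalytic domains of PDE4A, B and D expressed as GST constructs in SF9 cells (baculovirus). IC50s are averages of at least two experiments.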
# [2] = Ratio IC50 for PDE4 activity in human whole blood to IC50 for PDE4; assay type: tissue-based
# Outline: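 Ratio of two IC50s. The numerator is from human whole blood stimulated with LPS, read as inhibition of TNF-α release. The denominator (PDE4QT) is the mean of the IC50s on the PDE4A, B and D catalytic domains. These were expressed as GST constructs in Sf9 cells by baculovirus. Each IC50 is the average of at least two experiments.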
# [3] = target: Phosphodiesterase 4 (Homo sapiens, UniProt P27815+Q08499+Q07343+Q08493); test: Inhibition of PDE4 activity in human whole blood assessed as inhibition of LPS-induced TNF-alpha release
# [4] = (§1) Oral bioavailability in Sprague-Dawley rat at 10 mg/kg; assay type: ADME, organism-based; conditions: Sprague-Dawley, in vivo
# [5] = (§2) Half life in Sprague-Dawley rat at 10 mg/kg, po and 5 mg/kg, iv; assay type: ADME, organism-based; conditions: Sprague-Dawley, in vivo
# [6] = test system: Rattus norvegicus; test: as §1; assay type: ADME, organism-based; conditions: in vivo
# [7] = test system: Rattus norvegicus; test: as §2; assay type: ADME, organism-based; conditions: in vivo
# Chain of 3',5'-cyclic-AMP phosphodiesterase 4A (P27815 whole entry, the tested form may be a part): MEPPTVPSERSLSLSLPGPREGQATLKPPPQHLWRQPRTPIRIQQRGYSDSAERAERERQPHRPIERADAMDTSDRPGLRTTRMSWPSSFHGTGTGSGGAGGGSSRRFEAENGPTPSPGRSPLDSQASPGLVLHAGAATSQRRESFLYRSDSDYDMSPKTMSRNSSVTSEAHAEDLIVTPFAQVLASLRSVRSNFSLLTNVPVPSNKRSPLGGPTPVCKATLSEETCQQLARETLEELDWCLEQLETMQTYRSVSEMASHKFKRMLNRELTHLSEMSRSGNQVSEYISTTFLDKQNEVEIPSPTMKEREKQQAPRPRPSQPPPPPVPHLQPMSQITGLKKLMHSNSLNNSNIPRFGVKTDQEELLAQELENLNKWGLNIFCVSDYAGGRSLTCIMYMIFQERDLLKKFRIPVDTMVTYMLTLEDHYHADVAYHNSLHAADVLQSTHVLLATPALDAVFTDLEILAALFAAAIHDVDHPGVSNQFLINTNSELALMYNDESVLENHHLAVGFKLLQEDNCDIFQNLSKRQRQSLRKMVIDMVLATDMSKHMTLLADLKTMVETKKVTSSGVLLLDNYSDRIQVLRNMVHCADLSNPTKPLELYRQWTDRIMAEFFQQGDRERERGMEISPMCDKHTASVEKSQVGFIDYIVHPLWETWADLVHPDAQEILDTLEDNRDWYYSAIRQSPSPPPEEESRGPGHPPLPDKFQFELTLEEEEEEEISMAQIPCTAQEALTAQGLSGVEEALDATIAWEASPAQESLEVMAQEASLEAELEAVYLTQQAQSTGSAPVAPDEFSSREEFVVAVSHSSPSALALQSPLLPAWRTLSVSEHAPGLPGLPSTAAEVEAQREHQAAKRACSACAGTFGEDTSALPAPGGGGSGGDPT
IC50 [1],IC50 [3],bioavailability [4],half-life [5],F [6],t1/2 [7],SMILES,Ratio IC50 [2]
32 nM,> 40 µM,–,–,–,–,CC(C)(C)NC(=O)c1cn(-c2cccc(-c3ccc(C4CC4C(=O)O)cc3)c2)c2ncccc2c1=O (racemic),> 1140
0.54 nM,0.11 µM,100%,60 min,–,–,O=C(NC1CC1)c1cn(-c2cccc(-c3cccc(C4CC4C(=O)O)c3)c2)c2ncccc2c1=O (racemic),203
0.32 nM,0.6 µM,–,–,–,–,"CC(C)(c1cc(-c2cccc(-c3ccc(C4CC4C(=O)O)cc3)c2)c2ncccc2c1)S(C)(=O)=O (single isomer, unassigned; enantiomer B)",–
1.6 nM,0.16 µM,–,–,30%,3.9 h,O=C(NC1CC1)c1cn(-c2cccc(-c3ccc(C4CC4C(=O)O)cc3)c2)c2ncccc2c1=O (cis isomer) [listing 1 of 2 here],–
–,–,–,–,–,–,O=C(NC1CC1)c1cn(-c2cccc(-c3ccc(C4CC4C(=O)O)cc3)c2)c2ncccc2c1=O (racemic),526
–,–,–,–,–,–,O=C(NC1CC1)c1cn(-c2cccc(-c3ccc(C4CC4C(=O)O)cc3)c2)c2ncccc2c1=O (cis isomer) [listing 2 of 2 here],100
17 nM,6.4 µM,–,–,–,–,O=C(NC1(O)CC1)c1cn(-c2cccc(-c3ccc(C4CC4C(=O)O)cc3)c2)c2ncccc2c1=O (racemic),376
0.85 nM,0.075 µM,62%,306 min,–,–,CC(C)(CC(=O)O)c1ccc(-c2cccc(-n3cc(C(=O)NC4CC4)c(=O)c4cccnc43)c2)cc1,88
0.88 nM,0.61 µM,30%,366 min,–,–,CC(C)(Cc1ccc(-c2cccc(-n3cc(C(=O)NC4CC4)c(=O)c4cccnc43)c2)cc1)C(=O)O,693
0.54 nM,1.4 µM,–,–,–,–,"CC(C)(c1cc(-c2cccc(-c3ccc(C4CC4C(=O)O)cc3)c2)c2ncccc2c1)S(C)(=O)=O (single isomer, unassigned; enantiomer A)",–
0.58 nM,0.28 µM,58%,246 min,–,–,CC1(NC(=O)c2cn(-c3cccc(-c4ccc(C5CC5C(=O)O)cc4)c3)c3ncccc3c2=O)CC1 (racemic),482
0.66 nM,0.23 µM,–,–,–,–,O=C(NC1CC1)c1cn(-c2cccc(-c3ccc([C@H]4C[C@@H]4C(=O)O)cc3)c2)c2ncccc2c1=O,350
4.6 nM,1.3 µM,35%,282 min,–,–,O=C(NC1CC1)c1cn(-c2cccc(-c3ccccc3C3CC3C(=O)O)c2)c2ncccc2c1=O (racemic),282
0.55 nM,> 5 µM,5%,144 min,–,–,O=C(NC1CC1)c1cn(-c2cccc(-c3ccc(C4CC4c4nnn[nH]4)cc3)c2)c2ncccc2c1=O (racemic),> 9090
0.46 nM,0.15 µM,–,–,–,–,O=C(NC1CC1)c1cn(-c2cccc(-c3ccc([C@H]4C[C@@H]4C(=O)O)c(F)c3)c2)c2ncccc2c1=O,330
0.52 nM,0.22 µM,20%,144 min,–,–,O=C(NC1CCC1)c1cn(-c2cccc(-c3ccc(C4CC4C(=O)O)cc3)c2)c2ncccc2c1=O (racemic),432
0.35 nM,0.2 µM,–,–,–,–,O=C(NCC1CC1)c1cn(-c2cccc(-c3ccc(C4CC4C(=O)O)cc3)c2)c2ncccc2c1=O (racemic),571
1 nM,1 µM,–,–,–,–,O=C(NC1CC1)c1cn(-c2cccc(-c3ccc([C@@H]4C[C@H]4C(=O)O)cc3)c2)c2ncccc2c1=O,1000
0.51 nM,0.51 µM,25%,192 min,–,–,O=C(NCC(F)(F)F)c1cn(-c2cccc(-c3ccc(C4CC4C(=O)O)cc3)c2)c2ncccc2c1=O (racemic),1080
